Activity calls are given as the source filed them. The calls are words filed in the database; no cut-off is given here.
Tests used:
[1] = tested on: HCT-116; test: Cytotoxicity against human HCT-116 cells assessed as reduction in cell viability measured after 72 hrs by MTT assay; assay type: functional, cell-based; conditions: HCT-116, 72 h
[2] = tested on: MCF7; test: Cytotoxicity against human MCF7 cells assessed as reduction in cell viability measured after 72 hrs by MTT assay; assay type: functional, cell-based; conditions: MCF7, 72 h
[3] = tested on: Jurkat; test: Cytotoxicity against human Jurkat cells assessed as reduction in cell viability measured after 72 hrs by MTT assay; assay type: functional, cell-based
[4] = tested on: NAMALVA; test: Cytotoxicity against human NAMALVA cells assessed as reduction in cell viability measured after 72 hrs by MTT assay; assay type: functional, cell-based
[5] = tested on: Jurkat; test: Cytotoxicity against human Jurkat cells assessed as reduction in cell viability measured after 48 hrs MTT assay; assay type: functional, cell-based
[6] = tested on: Jurkat; test: Effect on phosphotyrosine expression in human Jurkat cells at IC50 measured after 48 hrs by Western blot analysis; assay type: functional, cell-based
[7] = tested on: Jurkat; test: Cytotoxicity against human Jurkat cells assessed as reduction in cell proliferation at IC50 measured after 48 hrs by Ki-67 staining based fluorescence assay; assay type: functional
Procedure, shortened: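 Ki-67 stained per kit instructions; mean fluorescence intensity by flow cytometry, normalized to untreated cells; at least three independent experiments, ANOVA with Bonferroni post-test.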

[8] = Selectivity index, ratio of IC50 for human HS5 cells to IC50 for human Jurkat cells
[9] = target: T1, Histone deacetylase (Homo sapiens) (UniProt Q13547+O15379+Q9UBN7+Q92769+Q9UQL6+Q8WUI4+Q9BY41+Q96DB2+P56524+Q9UKV0+Q969S8); test: Inhibition of HDAC in human Jurkat cells assessed as increase in gammaH2AX expression at IC50 measured after 48 hrs by Western blot analysis; assay type: cell-based
[10] = target: T2, Protein deacetylase HDAC6 (Homo sapiens) (UniProt Q9UBN7); test: Inhibition of HDAC6 in human NAMALVA cells assessed as increase in acetylated alpha-tubulin expression at IC50 measured after 48 hrs by Western blot analysis; assay type: cell-based
T2 sequence (whole entry): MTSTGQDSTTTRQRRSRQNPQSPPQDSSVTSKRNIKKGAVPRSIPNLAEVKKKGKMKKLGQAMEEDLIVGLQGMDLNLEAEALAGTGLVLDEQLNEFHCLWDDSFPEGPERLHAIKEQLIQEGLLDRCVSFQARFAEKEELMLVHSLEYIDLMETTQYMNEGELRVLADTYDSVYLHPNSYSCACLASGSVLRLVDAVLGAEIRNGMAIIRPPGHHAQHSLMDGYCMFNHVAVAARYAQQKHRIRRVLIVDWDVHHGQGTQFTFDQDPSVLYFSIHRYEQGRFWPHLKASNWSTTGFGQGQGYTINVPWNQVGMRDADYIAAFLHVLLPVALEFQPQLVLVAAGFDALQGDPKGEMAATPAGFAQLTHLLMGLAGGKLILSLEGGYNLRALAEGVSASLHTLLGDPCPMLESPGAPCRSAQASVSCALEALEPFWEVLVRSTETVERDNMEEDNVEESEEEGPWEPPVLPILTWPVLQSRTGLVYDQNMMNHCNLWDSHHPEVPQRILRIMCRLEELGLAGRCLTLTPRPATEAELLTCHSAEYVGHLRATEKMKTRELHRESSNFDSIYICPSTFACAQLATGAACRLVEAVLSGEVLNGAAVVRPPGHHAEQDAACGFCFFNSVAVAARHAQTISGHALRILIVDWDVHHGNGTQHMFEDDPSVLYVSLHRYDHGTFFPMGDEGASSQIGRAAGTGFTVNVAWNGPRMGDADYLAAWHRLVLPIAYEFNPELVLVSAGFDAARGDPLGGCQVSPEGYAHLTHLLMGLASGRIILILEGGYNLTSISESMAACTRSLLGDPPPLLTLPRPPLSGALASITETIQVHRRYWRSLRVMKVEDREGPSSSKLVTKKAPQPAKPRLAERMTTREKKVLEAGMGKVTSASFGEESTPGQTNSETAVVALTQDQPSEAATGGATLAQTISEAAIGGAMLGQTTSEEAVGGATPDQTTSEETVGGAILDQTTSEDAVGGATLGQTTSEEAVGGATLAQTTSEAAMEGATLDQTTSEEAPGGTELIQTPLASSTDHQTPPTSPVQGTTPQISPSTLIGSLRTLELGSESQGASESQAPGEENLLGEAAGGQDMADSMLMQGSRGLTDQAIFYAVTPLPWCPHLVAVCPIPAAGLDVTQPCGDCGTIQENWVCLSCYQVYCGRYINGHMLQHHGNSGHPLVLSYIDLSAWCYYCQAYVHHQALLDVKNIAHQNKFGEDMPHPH

[11] = tested on: Jurkat; test: Cytotoxicity against human Jurkat cells assessed as reduction in cell viability MTT assay; assay type: functional, cell-based; conditions: time 24-72 hrs, TDE = time-dependent effect
Procedure, shortened: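 Jurkat cells (2 × 10^4/well) in RPMI with 10% FBS and 1% penicillin–streptomycin, exposed 24, 48 and 72 h to compound (0.0032–50 μM); 1% DMSO as negative control. MTT at 0.5 mg/mL final for 3 h, formazan dissolved in 0.1 N HCl/isopropanol. IC50 with 95% confidence intervals from sigmoidal nonlinear regression; mean ± SEM.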

[12] = tested on: Jurkat; test: Induction of apoptosis in human Jurkat cells assessed as necrotic cells at 0.5 times IC50 measured after 48 hrs by Annexin V-FITC/7AAD staining based flow cytometry (reference value: 0.23%); assay type: functional
[13] = Cytotoxicity against human HS5 cells assessed as reduction in cell viability measured after 72 hrs by MTT assay; assay type: ADME, cell-based; conditions: HS5, 72 h
[14] = target: T2, Protein deacetylase HDAC6 (Homo sapiens); test: Inhibition of HDAC6 in human Jurkat cells assessed as increase in acetylated alpha-tubulin expression at IC50 measured after 48 hrs by Western blot analysis; assay type: cell-based
[15] = Selectivity ratio of IC50 for human HCT-116 cells to IC50 for human NAMALVA cells; assay type: functional
[16] = tested on: NAMALVA; test: Induction of apoptosis in human NAMALVA cells assessed as early apoptotic cells at 0.5 times IC50 measured after 48 hrs by Annexin V-FITC/7AAD staining based flow cytometry (reference value: 5.07%); assay type: functional
[17] = tested on: NAMALVA; test: Induction of apoptosis in human NAMALVA cells assessed as late apoptotic cells at 0.5 times IC50 measured after 48 hrs by Annexin V-FITC/7AAD staining based flow cytometry (reference value: 3.52%); assay type: functional
[18] = Selectivity index, ratio of IC50 for human HS5 cells to IC50 for human NAMALVA cells
[19] = tested on: Jurkat; test: Effect on phosphoserine expression in human Jurkat cells at IC50 measured after 48 hrs by Western blot analysis; assay type: functional, cell-based
[20] = tested on: NAMALVA; test: Effect on phosphoserine expression in human NAMALVA cells at IC50 measured after 48 hrs by Western blot analysis; assay type: functional, cell-based
[21] = tested on: NAMALVA; test: Induction of apoptosis in human NAMALVA cells assessed as necrotic cells at 0.5 times IC50 measured after 48 hrs by Annexin V-FITC/7AAD staining based flow cytometry (reference value: 1.05%); assay type: functional
[22] = target: T1, Histone deacetylase (Homo sapiens); test: Inhibition of HDAC in human NAMALVA cells assessed as increase in gammaH2AX expression at IC50 measured after 48 hrs by Western blot analysis; assay type: cell-based
[23] = Selectivity ratio of IC50 for human HCT-116 cells to IC50 for human Jurkat cells; assay type: functional
[24] = tested on: Jurkat; test: Induction of apoptosis in human Jurkat cells assessed as early apoptotic cells at 0.5 times IC50 measured after 48 hrs by Annexin V-FITC/7AAD staining based flow cytometry (reference value: 6.05%); assay type: functional
[25] = tested on: NAMALVA; test: Induction of apoptosis in human NAMALVA cells assessed as viable cells at 0.5 times IC50 measured after 48 hrs by Annexin V-FITC/7AAD staining based flow cytometry (reference value: 90.4%); assay type: functional
[26] = tested on: NAMALVA; test: Effect on phosphotyrosine expression in human NAMALVA cells at IC50 measured after 48 hrs by Western blot analysis; assay type: functional, cell-based
[27] = tested on: Jurkat; test: Cytotoxicity against human Jurkat cells assessed as reduction in cell viability measured after 24 hrs MTT assay; assay type: functional, cell-based
[28] = tested on: Jurkat; test: Induction of apoptosis in human Jurkat cells assessed as late apoptotic cells at 0.5 times IC50 measured after 48 hrs by Annexin V-FITC/7AAD staining based flow cytometry (reference value: 6.77%); assay type: functional
[29] = tested on: Jurkat; test: Induction of apoptosis in human Jurkat cells assessed as viable cells at 0.5 times IC50 measured after 48 hrs by Annexin V-FITC/7AAD staining based flow cytometry (reference value: 85.2%); assay type: functional

O=C(Nc1ccccc1)Nc1ccc(C(=O)NO)cc1
IC50 [1]: 14700 nM
IC50 [2]: > 50000 nM
IC50 [3]: 2500 nM
IC50 [4]: 530 nM

COc1ccc(NC(=O)Nc2ccc(/C=C/C(=O)NO)cc2)cc1
IC50 [5]: 700 nM
inhibition [6]: inactive
Activity [7]: Active
Ratio IC50 [8]: 27
inhibition [9]: Active
inhibition [10]: Active
Activity [11]: Tde
Activity [12]: 0.39%
IC50 [13]: 3000 nM
IC50 [1]: 11900 nM
inhibition [14]: Active
Ratio IC50 [15]: 26
Activity [16]: 10.2%
Activity [17]: 5.42%
Ratio IC50 [18]: 7
inhibition [19]: inactive
inhibition [20]: inactive
Activity [21]: 1.46%
inhibition [22]: Active
IC50 [2]: > 50000 nM
Ratio IC50 [23]: 108
IC50 [3]: 110 nM
Activity [24]: 9.66%
Activity [25]: 82.9%
inhibition [26]: inactive
IC50 [27]: 1800 nM
IC50 [4]: 460 nM
Activity [28]: 7.77%
Activity [29]: 82.2%

COc1cccc2c1C(=O)c1c(O)c3c(c(O)c1C2=O)C[C@@](O)(C(=O)CO)C[C@@H]3O[C@H]1C[C@H](N)[C@H](O)[C@H](C)O1 [DOXORUBICIN]
IC50 [5]: 200 nM
IC50 [13]: 150 nM
IC50 [2]: 1900 nM
IC50 [3]: 50 nM
IC50 [27]: 700 nM
IC50 [4]: 90 nM

O=C(CCc1ccc(NC(=O)Nc2ccc([N+](=O)[O-])cc2)cc1)NO
IC50 [1]: 6370 nM
IC50 [2]: > 50000 nM
IC50 [3]: 810 nM
IC50 [4]: 2500 nM

O=C(Nc1ccc(C(=O)NO)cc1)Nc1ccc([N+](=O)[O-])cc1
IC50 [1]: 28400 nM
IC50 [2]: > 50000 nM
IC50 [3]: 12600 nM
IC50 [4]: 13200 nM

COc1ccc(NC(=O)Nc2ccc(CCC(=O)NO)cc2)cc1
IC50 [1]: 31000 nM
IC50 [2]: > 50000 nM
IC50 [3]: 2800 nM
IC50 [4]: 1990 nM

O=C(/C=C/c1ccc(NC(=O)Nc2ccccc2)cc1)NO
IC50 [5]: 1200 nM
inhibition [6]: inactive
Activity [7]: Active
Ratio IC50 [8]: 6
inhibition [9]: Active
inhibition [10]: Active
Activity [11]: Tde
Activity [12]: 0.31%
IC50 [13]: 1000 nM
IC50 [1]: 6490 nM
inhibition [14]: Active
Ratio IC50 [15]: 22
Activity [16]: 12.4%
Activity [17]: 5.2%
Ratio IC50 [18]: 3
inhibition [19]: inactive
inhibition [20]: inactive
Activity [21]: 1.05%
inhibition [22]: Active
IC50 [2]: > 50000 nM
Ratio IC50 [23]: 41
IC50 [3]: 160 nM
Activity [24]: 7.03%
Activity [25]: 81.4%
inhibition [26]: inactive
IC50 [27]: 2700 nM
IC50 [4]: 300 nM
Activity [28]: 4.39%
Activity [29]: 87.4%

O=C(CCc1ccc(NC(=O)Nc2ccccc2)cc1)NO
IC50 [1]: 16200 nM
IC50 [2]: > 50000 nM
IC50 [3]: 1590 nM
IC50 [4]: 780 nM

COc1ccc(NC(=O)Nc2ccc(C(=O)NO)cc2)cc1
IC50 [1]: 22300 nM
IC50 [2]: > 50000 nM
IC50 [3]: 8030 nM
IC50 [4]: 4790 nM
